Data published in ChEMBL document CHEMBL1144563 (Bioorg Med Chem, 2007).

Tests used:
Mus musculus [1] = assay: Antagonism of nicotine-induced antinociceptive effect in mouse at 30 mg/kg, sc by tail flick assay; format: functional; set-up: scale not given: the % may be the effect or the level left; conditions: route subcutaneous
How it was run: (§1)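 Mice given saline or analog s.c. at varied times before nicotine; tail-flick tested 5 min after nicotine. Baseline latency 2–4 s, cutoff 10 s. %MPE = (test−control)/(10−control)×100. 8–12 mice per dose, at least 4 doses; AD50 with confidence limits from dose-response, or % effect at top dose.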

Mus musculus [2] = assay: Antagonism of nicotine-induced effect in mouse at 30 mg/kg, sc by hot plate assay; format: functional; set-up: scale not given: the % may be the effect or the level left; conditions: route subcutaneous
How it was run: (§2)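 Hot plate held at 55.0 C, mice in a 10 cm glass cylinder. Two control latencies taken at least 10 min apart (normal 8–12 s). Latency scored at jump or paw lick. %MPE = (test−control)/(40−control)×100. Analog given s.c. before nicotine; at least 8 mice per dose; % effect at highest dose.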

Mus musculus [3] = assay: Antagonism of nicotine-induced seizures in ICR mouse at 50 mg/kg, sc; format: functional; set-up: scale not given: the % may be the effect or the level left; conditions: route subcutaneous
How it was run: (§3)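 Mice given saline or analog s.c. 10 min before nicotine. Percentage of animals seizing recorded. Dose-response from at least 4 doses with at least 8 mice per dose; AD50 with confidence limits, or % effect at highest dose.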

[4] = Displacement of [3H]epibatidine from nAChRalpha, beta in rat cerebral cortex; format: tissue-based
How it was run: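 Washed male rat cerebral cortex homogenate, 3 mg wet weight, in 50 mM Tris pH 7.4 with NaCl, KCl, CaCl2 and MgCl2. 0.5 nM [3H]epibatidine with 10–12 compound concentrations, 1% DMSO final; 300 μM (–)-nicotine defined nonspecific binding. Incubated 4 h at room temperature, then filtered on PEI-soaked GF/B and counted. Nonlinear fit, at least three experiments.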

Mus musculus [5] = assay: Antagonism of nicotine-induced antinociceptive effect in sc dosed mouse by tail flick assay; format: functional; how it was run: as §1
Mus musculus [6] = assay: Antagonism of nicotine-induced seizures in sc dosed ICR mouse; format: functional; how it was run: as §3
Mus musculus [7] = assay: Antagonism of nicotine-induced effect in mouse at 20 mg/kg, sc by hot plate assay; format: functional; set-up: scale not given: the % may be the effect or the level left; conditions: route subcutaneous; how it was run: as §2
[8] = biological target: Neuronal acetylcholine receptor subunit alpha-7 (Rattus norvegicus, UniProt Q05941); assay: Displacement of [125I]iodoMLA from alpha-7 nAChR in rat cerebral cortex; format: tissue-based
Chain of Neuronal acetylcholine receptor subunit alpha-7 (Q05941 whole entry): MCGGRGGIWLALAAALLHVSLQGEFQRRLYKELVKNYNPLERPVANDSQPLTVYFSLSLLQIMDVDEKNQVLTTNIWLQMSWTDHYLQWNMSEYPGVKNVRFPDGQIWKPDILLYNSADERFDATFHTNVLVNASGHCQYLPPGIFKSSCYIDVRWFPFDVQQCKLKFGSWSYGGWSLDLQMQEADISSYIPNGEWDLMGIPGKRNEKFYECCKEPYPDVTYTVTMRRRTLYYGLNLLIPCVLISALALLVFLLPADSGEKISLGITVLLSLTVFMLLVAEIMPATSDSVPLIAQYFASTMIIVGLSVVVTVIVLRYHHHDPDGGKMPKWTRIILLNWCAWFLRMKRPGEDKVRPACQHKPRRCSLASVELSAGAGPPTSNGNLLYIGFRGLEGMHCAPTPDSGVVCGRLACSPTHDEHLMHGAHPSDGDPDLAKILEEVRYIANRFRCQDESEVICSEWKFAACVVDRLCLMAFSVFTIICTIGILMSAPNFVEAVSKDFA

SMILES	Activity (Mus musculus [1])	Activity (Mus musculus [2])	Activity (Mus musculus [3])	Ki [4]	AD50 (Mus musculus [5])	AD50 (Mus musculus [6])	Activity (Mus musculus [7])	Ki [8]
CCN1C[C@]2(COC(=O)c3ccccc3N3C(=O)C[C@@H](C)C3=O)CC[C@H](OC)[C@@]34[C@@H]5C[C@H]6[C@H](OC)[C@@H]5[C@](O)(C[C@@H]6OC)[C@](O)([C@@H](OC)[C@H]23)[C@@H]14	10%	0%	40%	352 nM				
CCN1C[C@]2(COC(=O)c3ccccc3N3C(=O)CC(C)(C)C3=O)CC[C@H](OC)C34C2[C@H](OC)[C@](O)(C13)[C@@]1(O)C[C@H](OC)[C@H]2C[C@@H]4[C@@H]1[C@H]2OC				602 nM	1.8 mg/kg	10 mg/kg	13%	1.78 nM
CCN1C[C@]2(COC(=O)c3ccccc3N3C(=O)C(C)[C@H](C)C3=O)CC[C@H](OC)C34C2[C@H](OC)[C@](O)(C13)[C@@]1(O)C[C@H](OC)[C@H]2C[C@@H]4[C@@H]1[C@H]2OC (stereo partly drawn)			0%	321 nM	7 mg/kg		25%	2.46 nM
CCN1C[C@]2(COC(=O)c3ccccc3N3C(=O)C[C@H](C)C3=O)CC[C@H](OC)[C@@]34[C@@H]5C[C@H]6[C@H](OC)[C@@H]5[C@](O)(C[C@@H]6OC)[C@](O)([C@@H](OC)[C@H]23)[C@@H]14 [METHYLLYCACONITINE]				739 nM	12 mg/kg	2 mg/kg	15%	
